From ChEMBL document CHEMBL3232989, “First identification of boronic species as novel potential inhibitors of the Staphylococcus aureus NorA efflux pump” (J Med Chem, 2014)
≈ marks a conversion by molar mass, not a printed value.

Columns and labels:
[1] = molecular target: T1, Quinolone resistance protein NorA (Staphylococcus aureus) (UniProt P0A0J7); assay: Inhibition of NorA in fluoroquinolone-resistant Staphylococcus aureus 1199B assessed as potentiation of 4 ug/ml of ciprofloxacin MIC at 100 ug/ml after 24 hrs by microdilution method
T1 sequence (whole entry): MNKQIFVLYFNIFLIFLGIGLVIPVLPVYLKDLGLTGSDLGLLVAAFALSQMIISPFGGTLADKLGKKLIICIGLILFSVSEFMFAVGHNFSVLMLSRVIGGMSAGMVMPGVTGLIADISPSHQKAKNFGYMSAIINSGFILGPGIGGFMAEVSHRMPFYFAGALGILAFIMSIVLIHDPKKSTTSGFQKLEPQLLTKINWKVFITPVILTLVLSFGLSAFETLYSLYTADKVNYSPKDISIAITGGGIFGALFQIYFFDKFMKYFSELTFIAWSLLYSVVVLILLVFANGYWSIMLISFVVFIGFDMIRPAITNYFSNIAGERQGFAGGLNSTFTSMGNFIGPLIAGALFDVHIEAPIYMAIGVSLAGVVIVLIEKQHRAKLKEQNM
How it was run: (§1)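 Combination with ciprofloxacin 4 μg/mL (MIC/4) against SA-1199B in MH broth microdilution, 10^6 CFU/mL, 24 h at 37 °C, read at 620 nm and visually. Compounds are first screened at 100 μg/mL; actives are 2-fold serially diluted. MMC4 is the lowest inhibitor concentration giving antibacterial activity with subinhibitory ciprofloxacin. Duplicates.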

Staphylococcus aureus [2] = assay: Toxicity in Staphylococcus aureus ATCC 25923 after 24 hrs by microdilution method; type: organism-based
How it was run: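 Mueller–Hinton broth microdilution; inoculum from frozen culture grown 18 h at 37 °C, 10^6 CFU/mL per well. Compounds (10 mg/mL DMSO stock) in 2-fold serial dilutions, highest 128 mg/L, first screened at 100 μg/mL. MIC = complete growth inhibition after 24 h at 37 °C, read at 620 nm and visually; duplicate; ampicillin control.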

Staphylococcus aureus [3] = assay: Toxicity in fluoroquinolone-resistant Staphylococcus aureus 1199B expressing NorA at 100 ug/ml after 24 hrs by microdilution method; type: organism-based
How it was run: (§2)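 Single-point screen at 100 μg/mL of compound alone in MH broth microdilution, 10^6 CFU/mL, 24 h at 37 °C. Growth is read at 620 nm and visually, giving percent growth inhibition. Compounds inhibiting more than 90% then go to MIC determination. Duplicates.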

[4] = Cytotoxicity against human KB cells assessed growth inhibition at 10 uM after 72 hrs by MTS assay; type: cell-based; details: read-out: GI
How it was run: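 KB cells (from NCI) grown in DMEM with 10% FCS, penicillin-streptomycin, fungizone and glutamine, 37 °C, 5% CO2; compounds in DMSO added 24 h after plating (1% DMSO final, controls same). 72 h exposure, then MTS 3 h at 37 °C, absorbance at 490 nm; inhibition = (1 − OD490 treated/OD490 control)×100, triplicate experiments.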

Staphylococcus aureus [5] = assay: Toxicity in Staphylococcus aureus ATCC 25923 at 100 ug/ml after 24 hrs by microdilution method; type: organism-based; how it was run: as §2
Staphylococcus aureus [6] = assay: Toxicity in fluoroquinolone-resistant Staphylococcus aureus 1199B expressing NorA after 24 hrs by microdilution method; type: organism-based; details: in vitro
How it was run: (§3)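 Broth microdilution in Mueller–Hinton broth, 10^6 CFU/mL per well from an 18 h 37 °C culture. Compounds come from 10 mg/mL DMSO stocks as 2-fold serial dilutions, top 128 mg/L. Plates run 24 h at 37 °C and are read at 620 nm and visually. MIC is the lowest concentration with complete growth inhibition. Duplicates; 2-fold variance accepted.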

[7] = tested on: Staphylococcus aureus subsp. aureus RN4220; assay: Inhibition of MsrA in macrolide-resistant Staphylococcus aureus RN4220 harboring pUL5054 assessed as potentiation of 4 ug/ml of […] erythromycin MIC after 24 hrs by microdilution method (reference value: […] ug/ml)
[8] = molecular target: T1, Quinolone resistance protein NorA (Staphylococcus aureus); assay: Inhibition of NorA in fluoroquinolone-resistant Staphylococcus aureus 1199B assessed as potentiation of 4 ug/ml of ciprofloxacin MIC at 1 ug/ml after 24 hrs by microdilution method; how it was run: as §1
Staphylococcus aureus [9] = assay: Antibacterial activity against fluoroquinolone-resistant Staphylococcus aureus 1199B expressing NorA after 24 hrs by microdilution method; type: functional; how it was run: as §3
Staphylococcus aureus [10] = assay: Antibacterial activity against Staphylococcus aureus ATCC 25923 after 24 hrs by microdilution method; type: functional; details: ATCC 25923, 24 h; how it was run: as §3

Row | Compound | Activity [1] [µg/mL] | MIC (Staphylococcus aureus [2]) | growth inhibition (GI) (Staphylococcus aureus [3]) [%] | inhibition at 72 h, 10 µM [4] [%] | growth inhibition (GI) (Staphylococcus aureus [5]) [%] | MIC (Staphylococcus aureus [6]) [µg/mL] | Activity [7] [µg/mL] | fold change (FC) [8] | MIC (Staphylococcus aureus [9]) [µg/mL] | MIC (Staphylococcus aureus [10]) [µg/mL]
1 | OB(O)c1ccc(Br)nc1 | 8 | >= 64 ug ml-1 | < 90 | 1 | < 90 | – | – | – | – | –
2 | OB(O)c1cccnc1F | 8 | >= 64 ug ml-1 | < 90 | 4 | < 90 | – | – | – | – | –
3 | O=Cc1ccc(B(O)O)cc1Cl | 4 | >= 64 ug ml-1 | – | 100 | – | 32 (≈ 174 µM) | 32 | – | – | –
4 | OB(O)c1cc(Cl)cnc1Cl | 16 | >= 64 ug ml-1 | – | – | < 90 | > 128 | – | – | – | –
5 | OB(O)c1ccc(OCc2ccccc2)nc1 | 1 | >= 64 ug ml-1 | < 90 | 2 | < 90 | – | – | 4 | – | –
6 | OB(O)c1ccccc1Oc1ccccc1 | 32 | – | – | 10 | – | 32 (≈ 150 µM) | 32 | – | – | –
7 | CC[C@H]1OC(=O)[C@H](C)[C@@H](O[C@H]2C[C@@](C)(OC)[C@@H](O)[C@H](C)O2)[C@H](C)[C@@H](O[C@@H]2O[C@H](C)C[C@H](N(C)C)[C@H]2O)[C@](C)(O)C[C@@H](C)C(=O)[C@H](C)[C@@H](O)[C@]1(C)O [ERYTHROMYCIN] | – | – | – | – | – | – | – | – | 128 (≈ 174 µM) | 0.5 (≈ 0.681 µM)
8 | CC(C)(O)C(C)(C)OB(OC(C)(C)C(C)(C)O)c1ccnc(F)c1 | 2 | >= 64 ug ml-1 | < 90 | 0 | < 90 | – | – | – | – | –
9 | OB(O)c1ccc(OCc2ccccc2)cc1 | 0.5 | – | – | 6 | – | > 128 | – | – | – | –
10 | OB(O)c1ccc(Oc2cncc(Cl)c2)nc1 | 8 | >= 64 ug ml-1 | < 90 | 0 | < 90 | – | – | – | – | –
11 | CSc1ccc(B(O)O)cn1 | 8 | >= 64 ug ml-1 | < 90 | 0 | < 90 | – | – | – | – | –
12 | Cn1nccc1B1OC(C)(C)C(C)(C)O1 | 8 | >= 64 ug ml-1 | < 90 | 0 | < 90 | – | – | – | – | –
13 | CC(=O)OCc1ccc(B(OC(C)(C)C(C)(C)O)OC(C)(C)C(C)(C)O)cc1 | 4 | >= 64 ug ml-1 | < 90 | 6 | < 90 | – | – | – | – | –
14 | OB(O)c1cnc2ccccc2c1 | 4 | >= 64 ug ml-1 | < 90 | 0 | < 90 | – | – | – | – | –
15 | O=Cc1ccc(B(O)O)cc1C(F)(F)F | 16 | >= 64 ug ml-1 | – | 100 | – | 32 (≈ 147 µM) | 32 | – | – | –
16 | O=C(O)c1cn(C2CC2)c2cc(N3CCNCC3)c(F)cc2c1=O [CIPROFLOXACIN] | – | >= 64 ug ml-1 | – | – | – | – | – | – | – | 0.5 (≈ 1.51 µM)
17 | OB(O)c1ccc(Oc2ccc(Cl)nc2)nc1 | 4 | >= 64 ug ml-1 | < 90 | 0 | < 90 | – | – | – | – | –
18 | OB(O)c1ccc(Br)cc1 | 2 | – | – | 0 | – | > 128 | – | – | – | –
19 | COc1ccc(B(O)O)cn1 | 4 | >= 64 ug ml-1 | < 90 | 0 | < 90 | – | – | – | – | –

Row | Compound | Activity [1] [µg/mL] | MIC (Staphylococcus aureus [2]) | growth inhibition (GI) (Staphylococcus aureus [3]) [%] | inhibition at 72 h, 10 µM [4] [%] | growth inhibition (GI) (Staphylococcus aureus [5]) [%] | MIC (Staphylococcus aureus [6]) [µg/mL] | Activity [7] [µg/mL] | fold change (FC) [8] | MIC (Staphylococcus aureus [9]) [µg/mL] | MIC (Staphylococcus aureus [10]) [µg/mL]
20 | OB(O)c1cc(Br)cnc1F | 128 | >= 64 ug ml-1 | – | – | < 90 | > 128 | – | – | – | –
21 | Cc1c(B(O)O)ccc2ccccc12 | 8 | >= 64 ug ml-1 | < 90 | 0 | < 90 | – | – | – | – | –
22 | OB(O)c1ccc(Cl)cc1 | 1 | – | – | 0 | – | 64 (≈ 409 µM) | – | – | – | –
23 | Cc1cc(B(O)O)cnc1Cl | 4 | >= 64 ug ml-1 | – | 0 | < 90 | > 128 | – | – | – | –
24 | CC(C)(O)C(C)(C)OB(OC(C)(C)C(C)(C)O)c1ccc(Br)nc1 | 8 | >= 64 ug ml-1 | < 90 | 0 | < 90 | – | – | – | – | –
25 | CCOc1ccc(B(O)O)cn1 | 4 | >= 64 ug ml-1 | < 90 | 0 | < 90 | – | – | – | – | –
26 | Cc1cccc(C(=O)O)c1Cl | > 128 | >= 64 ug ml-1 | – | – | – | > 128 | – | – | – | –
27 | O=C(O)c1cnc2ccccc2c1 | 32 | >= 64 ug ml-1 | – | – | – | > 128 | – | – | – | –
28 | CC(=O)n1ncc2c(B3OC(C)(C)C(C)(C)O3)cccc21 | 8 | >= 64 ug ml-1 | < 90 | 0 | < 90 | – | – | – | – | –
29 | CC1(C)S[C@@H]2[C@H](NC(=O)[C@H](N)c3ccccc3)C(=O)N2[C@H]1C(=O)O [AMPICILLIN] | – | >= 64 ug ml-1 | – | – | – | – | – | – | – | 0.25 (≈ 0.715 µM)
30 | Oc1cccnc1 | > 128 | >= 64 ug ml-1 | – | – | – | > 128 | – | – | – | –
31 | Cc1cc(B(O)O)ccc1Cl | 2 | – | – | 0 | – | > 128 | – | – | – | –
32 | CC(C)(O)C(C)(C)OB(OC(C)(C)C(C)(C)O)c1cc(Cl)cnc1Cl | > 128 | >= 64 ug ml-1 | – | – | < 90 | 128 (≈ 326 µM) | – | – | – | –
33 | CC(C)(O)C(C)(C)OB(OC(C)(C)C(C)(C)O)c1cc(Br)cnc1F | 64 | >= 64 ug ml-1 | – | – | < 90 | 128 (≈ 305 µM) | – | – | – | –
34 | Oc1ccccc1 [PHENOL] | > 128 | >= 64 ug ml-1 | – | – | – | > 128 | – | – | – | –
35 | OB(O)c1ccc(Cl)nc1 | 8 | >= 64 ug ml-1 | < 90 | 1 | < 90 | – | – | – | – | –
36 | OB(O)c1ccsc1 | 8 | >= 64 ug ml-1 | < 90 | 0 | < 90 | – | – | – | – | –
37 | OB(O)c1ccc2ccccc2c1 | 4 | – | – | 3 | – | > 128 | – | – | – | –
38 | Oc1cnc2ccccc2c1 | > 128 | >= 64 ug ml-1 | – | – | – | > 128 | – | – | – | –
